Reference: ChEMBL document CHEMBL1268956, “3-Urea-1-(phenylmethyl)-pyridones as novel, potent, and selective EP3 receptor antagonists” (Bioorg Med Chem Lett, 2010)

Assays:
[1] = biological target: T1, Prostaglandin E2 receptor EP1 subtype (Homo sapiens, UniProt P34995); experiment: Displacement of radioligand from human EP1 receptor
T1 sequence (P34995 whole entry): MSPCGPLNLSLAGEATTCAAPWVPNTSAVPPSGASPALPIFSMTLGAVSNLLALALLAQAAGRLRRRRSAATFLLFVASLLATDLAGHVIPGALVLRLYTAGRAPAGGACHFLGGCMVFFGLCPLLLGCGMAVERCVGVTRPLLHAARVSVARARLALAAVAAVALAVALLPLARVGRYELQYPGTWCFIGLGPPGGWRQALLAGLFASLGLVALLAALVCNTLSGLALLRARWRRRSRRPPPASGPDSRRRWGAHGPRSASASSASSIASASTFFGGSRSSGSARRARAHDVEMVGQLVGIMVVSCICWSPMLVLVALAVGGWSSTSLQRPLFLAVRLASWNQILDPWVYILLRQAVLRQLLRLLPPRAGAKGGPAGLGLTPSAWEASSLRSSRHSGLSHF

[2] = biological target: Prostaglandin E2 receptor EP2 subtype (Homo sapiens, UniProt P43116); experiment: Displacement of radioligand from human EP2 receptor
Chain of Prostaglandin E2 receptor EP2 subtype (P43116 whole entry): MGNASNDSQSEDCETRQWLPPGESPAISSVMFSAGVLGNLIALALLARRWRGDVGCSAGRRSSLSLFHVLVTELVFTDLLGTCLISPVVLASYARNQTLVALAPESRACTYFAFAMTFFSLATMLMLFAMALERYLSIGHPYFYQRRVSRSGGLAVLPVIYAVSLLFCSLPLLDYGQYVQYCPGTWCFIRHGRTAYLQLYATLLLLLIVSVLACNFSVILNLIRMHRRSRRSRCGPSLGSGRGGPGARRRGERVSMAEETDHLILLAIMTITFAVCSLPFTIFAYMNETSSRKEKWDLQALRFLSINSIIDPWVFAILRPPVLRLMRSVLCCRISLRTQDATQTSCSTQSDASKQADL

[3] = biological target: Prostaglandin E2 receptor EP4 subtype (Homo sapiens, UniProt P35408); experiment: Displacement of radioligand from human EP4 receptor
Chain of Prostaglandin E2 receptor EP4 subtype (P35408 whole entry): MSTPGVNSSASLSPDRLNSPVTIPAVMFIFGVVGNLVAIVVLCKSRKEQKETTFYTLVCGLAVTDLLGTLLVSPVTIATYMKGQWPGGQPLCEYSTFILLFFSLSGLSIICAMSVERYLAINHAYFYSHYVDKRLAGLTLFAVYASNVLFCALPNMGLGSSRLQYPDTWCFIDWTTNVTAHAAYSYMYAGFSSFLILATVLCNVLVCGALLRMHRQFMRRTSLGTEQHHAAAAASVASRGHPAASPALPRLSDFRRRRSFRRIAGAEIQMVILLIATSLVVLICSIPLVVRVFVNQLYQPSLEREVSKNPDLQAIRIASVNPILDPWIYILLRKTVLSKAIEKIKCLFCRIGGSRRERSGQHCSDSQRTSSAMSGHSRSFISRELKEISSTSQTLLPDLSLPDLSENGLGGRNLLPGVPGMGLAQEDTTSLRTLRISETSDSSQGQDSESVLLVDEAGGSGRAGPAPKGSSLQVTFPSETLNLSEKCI

[4] = biological target: Prostaglandin F2-alpha receptor (Homo sapiens, UniProt P43088); experiment: Displacement of radioligand from human FP receptor
Chain of Prostaglandin F2-alpha receptor (P43088 whole entry): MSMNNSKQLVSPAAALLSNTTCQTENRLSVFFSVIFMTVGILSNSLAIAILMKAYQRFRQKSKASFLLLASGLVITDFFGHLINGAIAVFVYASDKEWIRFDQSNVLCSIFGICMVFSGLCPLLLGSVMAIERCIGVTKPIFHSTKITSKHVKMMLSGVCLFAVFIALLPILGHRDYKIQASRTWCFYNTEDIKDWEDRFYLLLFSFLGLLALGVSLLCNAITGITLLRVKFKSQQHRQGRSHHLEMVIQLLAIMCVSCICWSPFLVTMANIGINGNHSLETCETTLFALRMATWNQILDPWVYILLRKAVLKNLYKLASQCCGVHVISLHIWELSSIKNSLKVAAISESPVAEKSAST

Thromboxane A2 receptor = biological target: T2, Thromboxane A2 receptor (Homo sapiens, UniProt P21731); experiment: Displacement of radioligand from human TP receptor
T2 sequence (P21731 whole entry): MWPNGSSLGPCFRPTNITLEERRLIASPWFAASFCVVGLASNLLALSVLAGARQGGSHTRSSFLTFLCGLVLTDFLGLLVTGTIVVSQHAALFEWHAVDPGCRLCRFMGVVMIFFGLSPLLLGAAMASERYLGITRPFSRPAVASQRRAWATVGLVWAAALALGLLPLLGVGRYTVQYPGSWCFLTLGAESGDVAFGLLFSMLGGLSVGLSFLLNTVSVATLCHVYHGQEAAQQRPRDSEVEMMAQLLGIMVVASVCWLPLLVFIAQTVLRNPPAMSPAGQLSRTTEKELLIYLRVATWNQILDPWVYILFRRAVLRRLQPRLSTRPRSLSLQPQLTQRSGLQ

[5] = biological target: T3, Prostaglandin E2 receptor EP3 subtype (Rattus norvegicus, UniProt P34980); experiment: Inhibition of rat EP3 receptor
T3 sequence (P34980 whole entry): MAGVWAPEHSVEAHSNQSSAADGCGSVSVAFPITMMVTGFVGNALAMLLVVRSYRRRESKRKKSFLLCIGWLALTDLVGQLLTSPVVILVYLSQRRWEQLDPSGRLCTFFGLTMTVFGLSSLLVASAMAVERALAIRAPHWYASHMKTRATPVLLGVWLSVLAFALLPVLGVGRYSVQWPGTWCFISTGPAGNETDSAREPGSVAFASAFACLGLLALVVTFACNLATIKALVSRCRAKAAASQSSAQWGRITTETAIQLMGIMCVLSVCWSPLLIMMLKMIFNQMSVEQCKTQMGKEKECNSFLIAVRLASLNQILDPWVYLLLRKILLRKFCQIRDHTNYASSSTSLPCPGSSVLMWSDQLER

[6] = biological target: T4, Prostaglandin E2 receptor EP3 subtype (Homo sapiens, UniProt P43115); experiment: Antagonist activity at human EP3 receptor expressed in human U2OS cells assessed as inhibition of PGE2-induced intracellular calcium mobilization by FLIPR assay; type: functional, cell-based
T4 sequence (P43115 whole entry): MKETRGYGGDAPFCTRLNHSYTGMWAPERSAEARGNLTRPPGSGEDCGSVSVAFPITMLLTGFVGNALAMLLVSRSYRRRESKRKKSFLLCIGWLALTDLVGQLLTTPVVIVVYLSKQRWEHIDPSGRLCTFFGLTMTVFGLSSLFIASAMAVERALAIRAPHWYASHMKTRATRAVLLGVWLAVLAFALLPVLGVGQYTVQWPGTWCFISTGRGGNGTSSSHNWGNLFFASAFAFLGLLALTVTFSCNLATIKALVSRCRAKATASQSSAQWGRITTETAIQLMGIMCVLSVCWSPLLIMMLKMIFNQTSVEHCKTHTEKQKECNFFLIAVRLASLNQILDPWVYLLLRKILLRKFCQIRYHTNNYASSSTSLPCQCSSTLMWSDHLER

[7] = biological target: Prostaglandin G/H synthase 1 (Homo sapiens, UniProt P23219); experiment: Inhibition of human COX1 in human whole blood by ELISA; type: tissue-based
Chain of Prostaglandin G/H synthase 1 (P23219 whole entry): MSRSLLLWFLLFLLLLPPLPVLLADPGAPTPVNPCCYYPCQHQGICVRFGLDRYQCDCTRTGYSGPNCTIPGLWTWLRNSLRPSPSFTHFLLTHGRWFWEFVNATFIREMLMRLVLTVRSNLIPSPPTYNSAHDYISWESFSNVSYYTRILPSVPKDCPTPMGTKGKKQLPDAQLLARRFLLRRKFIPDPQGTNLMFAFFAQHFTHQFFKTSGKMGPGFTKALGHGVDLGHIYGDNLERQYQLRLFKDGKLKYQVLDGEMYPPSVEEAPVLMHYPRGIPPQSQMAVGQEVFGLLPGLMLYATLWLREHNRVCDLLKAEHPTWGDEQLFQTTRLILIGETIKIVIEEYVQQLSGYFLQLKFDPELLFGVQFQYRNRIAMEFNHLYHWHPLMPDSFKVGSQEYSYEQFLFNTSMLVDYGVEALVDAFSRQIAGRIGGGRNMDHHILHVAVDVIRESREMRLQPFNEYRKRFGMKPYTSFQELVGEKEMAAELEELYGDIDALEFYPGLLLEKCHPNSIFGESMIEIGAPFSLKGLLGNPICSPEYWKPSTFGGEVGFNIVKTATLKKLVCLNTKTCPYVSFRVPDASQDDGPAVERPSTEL
In short: (§1)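 Human whole blood; COX1 and COX2 inhibition read out in ELISA format.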

[8] = biological target: T5, Prostaglandin G/H synthase 2 (Homo sapiens, UniProt P35354); experiment: Inhibition of human COX2 in human whole blood by ELISA; type: tissue-based; in short: as §1
T5 sequence (P35354 whole entry): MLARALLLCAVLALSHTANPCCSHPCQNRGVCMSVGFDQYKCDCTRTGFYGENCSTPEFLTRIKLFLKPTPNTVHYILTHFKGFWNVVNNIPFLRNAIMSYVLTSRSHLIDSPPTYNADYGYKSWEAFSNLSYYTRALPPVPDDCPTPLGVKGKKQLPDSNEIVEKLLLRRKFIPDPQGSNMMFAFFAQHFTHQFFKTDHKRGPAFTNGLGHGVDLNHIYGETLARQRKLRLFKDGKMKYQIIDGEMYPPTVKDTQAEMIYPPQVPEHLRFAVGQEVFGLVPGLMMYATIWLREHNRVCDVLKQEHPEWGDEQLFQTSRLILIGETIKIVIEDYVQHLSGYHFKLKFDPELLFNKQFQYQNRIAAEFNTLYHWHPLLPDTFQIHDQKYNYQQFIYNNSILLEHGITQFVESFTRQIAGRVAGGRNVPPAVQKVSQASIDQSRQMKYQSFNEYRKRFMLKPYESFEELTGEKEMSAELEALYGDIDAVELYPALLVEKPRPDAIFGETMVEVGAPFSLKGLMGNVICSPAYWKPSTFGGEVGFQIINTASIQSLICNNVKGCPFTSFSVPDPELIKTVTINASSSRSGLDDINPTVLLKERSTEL

Cytochrome P450 1A2 = biological target: T6, Cytochrome P450 1A2 (Homo sapiens, UniProt P05177); experiment: Inhibition of CYP1A2; type: ADME
T6 sequence (P05177 whole entry): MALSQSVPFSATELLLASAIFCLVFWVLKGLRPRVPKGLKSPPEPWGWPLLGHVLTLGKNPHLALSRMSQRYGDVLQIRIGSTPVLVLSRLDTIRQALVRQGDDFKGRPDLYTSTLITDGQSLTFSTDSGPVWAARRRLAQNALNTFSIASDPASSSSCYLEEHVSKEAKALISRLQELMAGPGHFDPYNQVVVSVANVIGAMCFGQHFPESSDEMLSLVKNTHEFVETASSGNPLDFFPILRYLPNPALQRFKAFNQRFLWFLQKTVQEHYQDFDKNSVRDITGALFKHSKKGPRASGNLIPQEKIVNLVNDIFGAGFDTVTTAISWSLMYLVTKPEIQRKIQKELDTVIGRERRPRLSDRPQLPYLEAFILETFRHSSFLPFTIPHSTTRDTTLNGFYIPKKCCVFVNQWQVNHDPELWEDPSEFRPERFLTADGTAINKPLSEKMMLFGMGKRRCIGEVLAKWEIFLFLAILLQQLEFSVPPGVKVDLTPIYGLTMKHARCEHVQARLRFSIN

[9] = biological target: Prostaglandin D2 receptor (Homo sapiens) (UniProt Q13258); experiment: Displacement of radioligand from human DP receptor
Chain of Prostaglandin D2 receptor (Homo sapiens) (Q13258 whole entry, looked up): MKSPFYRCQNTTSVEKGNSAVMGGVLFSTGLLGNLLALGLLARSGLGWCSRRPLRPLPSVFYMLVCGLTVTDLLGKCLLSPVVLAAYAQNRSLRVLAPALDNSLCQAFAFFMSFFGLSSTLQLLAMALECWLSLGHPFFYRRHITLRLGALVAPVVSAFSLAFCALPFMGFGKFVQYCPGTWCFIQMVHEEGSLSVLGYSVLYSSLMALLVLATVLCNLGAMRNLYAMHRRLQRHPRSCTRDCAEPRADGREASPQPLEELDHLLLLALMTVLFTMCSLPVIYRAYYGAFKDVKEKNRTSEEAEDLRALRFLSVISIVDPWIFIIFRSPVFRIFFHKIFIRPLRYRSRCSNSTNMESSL

Work on `CCc1cccc(NC(=O)Nc2cccn(Cc3ccccc3Cl)c2=O)c1` yielded a Ki [1] of over 10 µM, a Ki [2] of over 10 µM and a Ki [3] of over 10 µM. For the same compound, the Ki [4] was over 10 µM, the Ki (Thromboxane A2 receptor) was over 10 µM and the Ki [5] was 0.158 µM. The Ki [6] was 0.0501 µM, the Ki [7] was over 100 µM and the Ki [8] was over 100 µM. For the same compound, the Ki (Cytochrome P450 1A2) was 2 µM and the pKi [9] was under 5.
